Assay outcomes from PubChem.
NR2E3 ag-1: inhibitors of NR2E3-RetCOR corepressor binding, primary screen, NR2E3 agonist project, biochemical, TR-FRET, GST-NR2E3, biotin-RetCOR; 1536-well; AID 2300, 2010; Photoreceptor-specific nuclear receptor (Homo sapiens), Q9Y5X4; inhibition of corepressor binding, % at 4.78 µM; 320,000 tested, 0.12% active;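 active means percent inhibition above the cutoff of mean plus 3 SD of all tested compounds, set per screening campaign, cut at about 20% in these data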;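 further: 0% = DMSO wells and 100% = biotin wells as full block of FRET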
Target sequence (Q9Y5X4 whole entry, looked up): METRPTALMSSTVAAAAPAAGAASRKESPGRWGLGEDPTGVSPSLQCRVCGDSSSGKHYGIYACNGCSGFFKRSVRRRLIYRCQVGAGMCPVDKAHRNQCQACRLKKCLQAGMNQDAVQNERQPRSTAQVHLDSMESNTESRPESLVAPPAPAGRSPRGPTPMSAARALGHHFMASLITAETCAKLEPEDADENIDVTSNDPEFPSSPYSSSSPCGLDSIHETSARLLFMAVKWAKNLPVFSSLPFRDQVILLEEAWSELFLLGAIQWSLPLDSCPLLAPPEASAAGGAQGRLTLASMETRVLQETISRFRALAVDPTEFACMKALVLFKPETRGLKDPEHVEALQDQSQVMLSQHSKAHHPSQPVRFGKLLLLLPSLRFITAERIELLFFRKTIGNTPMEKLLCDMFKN
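Material – GST-tagged NR2E3 plus biotinylated RetCOR corepressor · Quantity – NR2E3 fusion 1.35 nM · Times – 5 h incubation at 4 °C · Medium – pH 7.5 Tris-based buffer · Technique – TR-FRET, Eu(K)-anti-GST donor, streptavidin-D2 acceptor, ex 340, em 617/671 nm · Benchmarks – high control biotin, low control 0.6% DMSO · Format – 1536-well plates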
miR122 inh: miR-122 Renilla sensor signal increase in Huh7, primary screen, miR-122 inhibitor project, cell-based, single point, plate reader. activation (reporter increase), % at 12.5 µM. Huh7 miR-122 Renilla luciferase sensor, 48 h; neutral wells = 0, positive control = 100. 340,000 tested, 0.3% active;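 active means mean replicate activation score at least 90 and every replicate individually at or above 90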;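 further: higher luciferase means less miR-122 activity so hits act as miR-122 inhibitors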
NR2E3 ag-2: NR2E3 agonists in two-hybrid cells, primary screen, cell-based, luminescence, CHO-S, Gal4-NCOR/VP16-NR2E3. Photoreceptor-specific nuclear receptor (Homo sapiens), Q9Y5X4. inhibition of corepressor binding, % at 3.98 µM. AID 602229, 2012. luciferase. 360,000 tested, 0.35% active;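 active means inhibition above the mean of all tested compounds plus 3 SD, cut at about 70% in these data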;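 further: 0% = DMSO with NR2E3 transfected cells and 100% = cells lacking NR2E3 construct; higher means lower luciferase signal from less NR2E3 corepressor binding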
697 NFkB inh: inhibitors of PMA/ionomycin-induced NF-kB reporter, 697 cells, primary screen, B-cell NF-kB inhibitor project, cell-based, luminescence, uHTS; 330,000 tested, 0.33% active; AID 435022, 2010; 697 B-cell NF-kB luciferase reporter, 16 h; inhibition, % at 4 µM; in the data active means inhibition above about 35%
Jurkat NFkB inh: inhibitors of induced NF-kB luciferase reporter, primary screen, TCR NF-kB activation inhibitor project, cell-based, luminescence, uHTS; Jurkat, PMA/ionomycin-induced NF-kB luciferase reporter; inhibition, % at 4 µM; 330,000 tested, 0.53% active; AID 435003, 2010; in the data active means inhibition above about 50%
FGF22 binding: binders of human FGF22 protein, primary screen, FGF22 synaptogenesis inhibitor project, biophysical, thermal shift, single point; recombinant FGF22 thermal shift, SYPRO orange fluorescence; percent of sucrose octasulfate shift, DMSO zero; 340,000 tested, 1.5% active; activity (Tm shift, normalised), % at 9.99 µM;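 active means mean Tm shift, scaled 0 neutral to 100 positive control, at about 1.3% or above, every replicate too, limit read from the data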
Target sequence (Q9HCT0 whole entry, looked up): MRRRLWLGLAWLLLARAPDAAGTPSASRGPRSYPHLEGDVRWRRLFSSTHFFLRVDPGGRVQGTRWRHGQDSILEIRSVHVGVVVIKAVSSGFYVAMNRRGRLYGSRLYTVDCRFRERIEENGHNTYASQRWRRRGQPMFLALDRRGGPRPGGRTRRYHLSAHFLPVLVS
Starred values were filed as active, the others as inactive; x = no result shown; [ ] = another dose, or the depositor's remark. The list is not random: actives were taken first. Their share in the collection is about 2.2%.

SMILES | NR2E3 ag-1 | miR122 inh | NR2E3 ag-2 | 697 NFkB inh | Jurkat NFkB inh | FGF22 binding
COc1ccc(N(C(=O)c2ccco2)C(C(=O)NC2CCCCC2)c2cccs2)cc1OC (configuration not stated) | 2.9 | 0.0 | 2.5 | 17.5 | -8.3 | x
COc1ccc(C(=O)c2c(C)c3cc(C)ccc3n2CC(O)CN2CCOCC2)cc1 (configuration not stated) | 2.6 | x | -1.6 | 14.2 | -15.9 | 43.6*
O=C(O)CN1CCc2ccccc2C1 | 2.3 | -0.1 | -5.2 | 5.3 | -5.4 | 43.1*
C[C@@H]1CN([C@H](C)CO)C(=O)c2cc(C3=CCCCC3)cnc2O[C@@H]1CN(C)Cc1ccccc1F | x | -27.2[16.7 µM] | x | x | x | -0.1
C[C@@H]1CN([C@@H](C)CO)C(=O)c2cccc(NC(=O)c3cnccn3)c2O[C@@H]1CN(C)Cc1ccc(C(=O)Nc2ccccc2N)cc1 | x | 128.8*[16.7 µM] | x | x | x | -0.5
COc1cc2oc(=O)cc(C)c2c(OC)c1OC | 3.0 | x | 17.6 | -3.5 | 5.1 | 43.3*
O=C(Nc1ccc(C(F)(F)F)cc1)N[C@H]1CC[C@H](CC(=O)N2CCCCC2)O[C@@H]1CO | x | x | x | x | x | 0.0
CC(C)NC(=O)N(C)C[C@H]1Oc2c(NS(=O)(=O)c3ccc(F)cc3)cccc2C(=O)N([C@@H](C)CO)C[C@@H]1C | x | -0.8[16.7 µM] | x | x | x | -0.1
Cc1cc(C)nc(N2CCCC(C(=O)NCc3ccc4c(c3)OCO4)C2)n1 (configuration not stated) | 8.4 | x | 5.9 | -4.0 | 1.4 | 43.3*
CO[C@H]1CC[C@@H]2CCOc3c(C#N)cccc3C(=O)N(C)[C@H](C)C(=O)N(C)C[C@@H]1O2 | x | x | x | x | x | -0.1
C[C@H](CO)N1C[C@H](C)[C@H](CN(C)Cc2ccc(C(=O)Nc3ccccc3N)cc2)Oc2ccc(NC(=O)Nc3ccc(F)cc3)cc2CC1=O | x | 267.3*[16.7 µM] | x | x | x | 0.2
Cc1cc(C)c(S(=O)(=O)NC2CC2)c(C)c1 | -2.4 | x | 2.4 | 8.3 | -0.5 | 0.0
CS(=O)(=O)c1nc(S(=O)(=O)c2ccc(Cl)cc2)c(NCCCN2CCOCC2)s1 | -1.8 | 1.2 | 24.4 | 7.8 | 5.8 | -0.3
CCOC(=O)CSc1nc2cc3c(cc2cc1C)OCO3 | 3.9 | 6.8 | -3.5 | 0.9 | -3.8 | -0.1
CCn1nc(C(=O)OCC(=O)N(CC(C)C)c2c(N)n(Cc3ccccc3)c(=O)[nH]c2=O)c2ccccc2c1=O | 1.0 | 3.5 | 16.0 | -7.5 | 4.4 | 9.2*
C[C@@H]1CCCCO[C@H](CN(C)C(=O)c2ccncc2)[C@H](C)CN([C@H](C)CO)C(=O)c2cc(NS(=O)(=O)c3cn(C)cn3)ccc2O1 | x | 2.9[16.7 µM] | x | x | x | 1.7*
COc1cc(/C=N/NC(=Nc2ccc(C)cc2)c2nc3ccccc3s2)ccc1O | 1.7 | x | 90.8* | -86.3 | -57.7 | x
C#CCOCCOCCOCCNc1nc(N2CCOCC2)nc(N2CCN(C(=O)[C@H](CCCN=C(N)N)n3cc(C(N)[C@@H](C)CC)nn3)CC2)n1 (some centres not stated) | x | -1.0 | -22.1 | 5.0 | -3.5 | 15.3*
CC(=O)N1CCCc2cc(S(=O)(=O)Nc3ccccc3C)ccc21 | -0.1 | 35.1 | 11.1 | 1.9 | -1.7 | 43.5*
Cc1ccccc1S(=O)(=O)N[C@H]1CC[C@@H](CCNS(=O)(=O)c2cccc(F)c2)O[C@H]1CO | x | x | x | x | x | -0.3
Cc1nn(C)c(Oc2ccccc2)c1CCNS(=O)(=O)c1ccc(Cl)cc1 | 0.4 | 70.3 | 5.3 | -4.5 | 6.3 | x
N#Cc1c(NC(=O)c2ccccc2)sc2c1CCC2 | -2.3 | 110.7* | -360.0 | -249.7 | -58.6 | x
COc1ccc(NC(=O)Nc2ccc3c(c2)CC(=O)N([C@@H](C)CO)C[C@@H](C)[C@H](CN(C)C(=O)NC(C)C)O3)cc1 | x | 101.0*[16.7 µM] | x | x | x | -0.7
CN(C)S(=O)(=O)c1ccc2nnn(O)c2c1 | -2.9 | x | 6.2 | 12.9 | -0.6 | 43.2*
Cc1cccc(N2C(=O)/C(=C/c3cccnc3)SC2=S)c1 | 1.7 | -0.7 | -5.6 | -30.3 | -8.7 | 0.2
SMILES | NR2E3 ag-1 | miR122 inh | NR2E3 ag-2 | 697 NFkB inh | Jurkat NFkB inh | FGF22 binding
COc1ccc(CN(C)C[C@H]2Oc3ccc(NC(=O)C4CCCCC4)cc3CC(=O)N([C@@H](C)CO)C[C@H]2C)cc1 | x | -3.2[16.7 µM] | x | x | x | 1.7*
CC(C)CC(NC(N)=O)C(=O)NCCc1ccc(Cl)cc1Cl (configuration not stated) | -2.8 | -2.9 | -4.2 | 4.4 | 13.3 | 43.9*
COc1ccc(NC(=O)N(C)C[C@H]2Oc3ccc(NC(=O)Nc4ccc(C(F)(F)F)cc4)cc3CC(=O)N([C@@H](C)CO)C[C@H]2C)cc1 | x | 200.8*[16.7 µM] | x | x | x | 0.1
CCC(=O)N1c2ccc(S(=O)(=O)NCCc3ccc(C)cc3)cc2CC1C (configuration not stated) | 2.3 | x | 27.0 | -10.4 | 15.2 | 0.2
C[C@@H]1CCCCO[C@H](CN(C)C(=O)CCC(F)(F)F)[C@@H](C)CN([C@@H](C)CO)C(=O)c2cc(NC(=O)Nc3ccccc3)ccc2O1 | x | 14.0[16.7 µM] | x | x | x | -0.8
O=C(Cc1ccc(F)cc1)Nc1cccc(-c2ccc3nncn3n2)c1 | 0.2 | x | -9.3 | 19.2 | -0.4 | 43.5*
CCOC(=O)C1CCN(C(=O)CCN2C(=O)C3C4C=CC(C4)C3C2=O)CC1 (configuration not stated) | -2.1 | -3.2 | -5.8 | 9.4 | 0.7 | x
COc1ccc(OC)c(-c2csc(NC(=O)Cc3ccccc3F)n2)c1 | 2.1 | 117.4* | -45.9 | -3.3 | -14.7 | -0.2
C[C@@H](NC(=O)C[C@@H]1CC[C@H]2[C@@H](COC[C@@H](O)CN2C(=O)Nc2ccccc2)O1)c1ccccc1 | x | 16.4[16.7 µM] | x | x | x | -0.5
CCC(=O)Nc1ccc(C(=O)Nc2ccc(Br)cc2F)cc1 | 7.3 | -0.6 | -19.5 | -30.5 | -39.6 | 43.5*
CC1(C)CC(NC(=O)COc2ccc(Br)cc2Cl)CC(C)(C)N1 | 4.7 | -3.6 | 25.8 | 0.8 | 14.7 | -0.1
CC(C)(C)c1ccc(-c2n[nH]c(=S)n2Cc2ccccc2)cc1 | 1.5 | 2.4 | 3.9 | -31.2 | -1.2 | -0.2
